The values below come from article PMC10951637 (iScience, 2024).

The conditions of data set [1]: phase 2b, oral, adults with obesity; cited from earlier work.
Data set [2] concerns blood glucose of non-fasted db/db mice. In words: Hypoglycemic duration assay. Conditions: single s.c. dose 25 nmol/kg, 0 to 36 h, n = 5. Format: in vivo, C57BL/6 db/db mice. A digest of the protocol: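 Non-fasted male C57BL/6 db/db mice with free food and water were randomised into groups (n = 5). Each got one s.c. dose of 25 nmol/kg test compound, or PBS as control. Tail-blood glucose was read by glucometer at 0, 0.5, 1, 2, 4, 6, 8, 10, 24 and 36 h. […] Data are mean ± SD, one-way ANOVA with Tukey test.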

Data set [3] has as its system diabetic db/db mice. In words: Chronic efficacy study. Conditions: for HbA1c value attenuated from baseline / body weight increase: 25 nmol/kg s.c. once daily for 4 weeks, n = 5; for reduction of AUC glucose 0–210 min, OGTT day 15: chronic study, 25 nmol/kg s.c. once daily, day 15, n = 5. Format: in vivo.
For data set [4] the following is noted: cited from earlier work.
Setting [5] is: phase III study (SURPASS-1), across all doses.

Regarding `N#Cc1ccc(COc2cccc(C3CCN(Cc4nc5ccc(C(=O)O)cc5n4C[C@@H]4CCO4)CC3)n2)c(F)c1` [Danuglipron], in data set [1], the discontinuation rate entry is recorded as “greater than 50%”, the rate of diarrhea is listed as 25%, the rate of nausea is given as 73% and the rate of vomiting is listed as 47%.

On to exendin-4: GLP-1R mono-agonist, for which, in data set [2], the “glucose AUC0–36h (in words)” value was “comparable to that of the PBS group”. For the same compound, in data set [3], the “HbA1c value attenuated from baseline” value is listed as “approximately 15%”; the body weight increase is reported as around 6.9%; the “reduction of AUC glucose 0–210 min, OGTT day 15” value is around 18%.

For liraglutide, in data set [3], the “HbA1c value attenuated from baseline” value is recorded as around 30%; the body weight increase is around 7.4%; the “reduction of AUC glucose 0–210 min, OGTT day 15” value is recorded as around 40%.

“tirzepatide: imbalanced GLP-1R/GIPR co-agonist, fatty diacid conjugated to K”: in data set [4] (in T2D treatment and in obesity independent of diabetes), the weight loss result is listed as “more than 20%”. Besides, in data set [4] (setting [5]), the “incidence of gastrointestinal disorders” value is recorded as 28–41% and the study drug discontinuation is recorded as 3–7%.
